Source: PubChem (Broad Institute)
An excerpt weighted towards active compounds, which were near 1.5% of everything screened.
Mot1-301 SUMO = inhibitors of SUMOylation pathway: yeast Mot1-301 growth rescue; S. cerevisiae Mot1-301 growth rescue, ATP luminescence, 38.5C; percent above DMSO median, 100 means doubled; growth rescue, % at 18.8 µM; 320,000 tested, 1% active;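 active = every valid replicate shows activation above 250% relative to neutral control wells; inactive = the rest, any valid replicate at or below 250%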;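 also: OY570 slx delta 5 strain wells were the positive control but not used for scaling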
C2C12 statin = protects C2C12 myotubes from simvastatin toxicity; ATP luminescence, 48 h; scaled: DMSO 0, geranylgeraniol control 100; rescue of ATP level, % at 7.49 µM; 330,000 tested, 0.78% active; AID 602340;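 active = mean ATP rescue above about 67%, or every replicate alone reaching that limit, limit read from the data, passing the limit was not always enough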;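 also: myotubes were challenged with 10 µM simvastatin during compound exposure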
Cneo AK release = causes C. neoformans cell lysis; 360,000 tested, 0.2% active; AID 651654; adenylate kinase release luminescence, 4 h; normalised: neutral wells 0, clomiphene wells 100; lysis activity, % at 15 µM;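 active = mean lysis activity across replicates of at least 80%, whatever share of replicates individually reach that level; inactive = mean lysis activity below 80%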
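read-out = cell lysis signal | test system = log-phase Cryptococcus neoformans yeast cells | input = cells at 5 × 10^6 per mL | medium = fresh YPD growth medium | signal = luminescent adenylate kinase detection reagent | timing = 4 h at 37 °C static, read 1 h later | dosing = single dose | controls = Clomiphene as positive lysis control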
Yeast Mot1 SUMO = yeast SUMO pathway inhibition in dose response. 2,300 tested, under 10 active. growth activity, percent, % at 42 µM. S. cerevisiae Mot1-301 galactose growth, ATP luminescence, 24 h; -100 = growth of slx-deleted rescue strain. AID 493004. shares compounds with Mot1-301 SUMO;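 active = Signal drops as the depositor expects, and the fitted half-maximal dose is no more than ten times the top valid tested dose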;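 also: more negative values mean stronger growth rescue toward the control strain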
Numbers without * were called inactive; ? = inconclusive; nt = not tested or not shown; + = active, no number; [ ] = remark or other dose.

SMILES | Mot1-301 SUMO | C2C12 statin | Cneo AK release | Yeast Mot1 SUMO
CN(C)C(=O)C[C@@H]1C[C@H]2c3cc(NC(=O)Nc4ccc(C(F)(F)F)cc4)ccc3O[C@H]2[C@@H](CO)O1 | nt | -10 | 9 | nt
COCc1nnc(NC(=O)CC(C)C)s1 | 644* | -26 | 0 | 0
CC(C)Oc1ccc(CCC(=O)NNC(=O)c2ccccc2C(=O)O)cc1 | 460* | ? | -1 | 0
COC(=O)C12CCC3(SCCS3)C(C(=O)OC)(CCC13SCCS3)C2 | 523* | -13 | -2 | 0
COCC(=O)N(C)C[C@H]1Oc2cc(C3=CCCC3)ccc2S(=O)(=O)N([C@H](C)CO)C[C@@H]1C | nt | 5 | 0 | nt
O=C(C[C@H]1CC[C@H]2[C@@H](COC[C@@H](O)CN2Cc2cc(F)ccc2F)O1)NCc1ccc(F)cc1 | nt | 25 | -4 | nt
C[C@H](CO)N1C[C@H](C)[C@@H](CN(C)C(=O)c2ccc3c(c2)OCO3)Oc2ncc(C3=CCCCC3)cc2C1=O | nt | 27 | 2 | nt
COc1ccc(-c2cn(CC[C@H]3CC[C@@H](NC(=O)Cc4ccccn4)[C@H](CO)O3)nn2)cc1 | nt | 1 | -3 | nt
CSc1cccc(NC(=S)N2CCCN(Cc3ccccc3F)C2)c1 | 496* | 1 | nt | 0
COC(=O)C[C@@H]1CC[C@@H]2[C@H](COC[C@H](O)CN2CCC(F)(F)F)O1 | nt | -5 | 1 | nt
COc1ccc(CN(C)C[C@@H]2Oc3ccc(NC(=O)NC(C)C)cc3CC(=O)N([C@@H](C)CO)C[C@@H]2C)cc1 | nt | 4 | 6 | nt
Cc1ccc(-c2ccc(/C=N/n3cnnc3)o2)cc1 | 505* | -1 | nt | -1
COc1ccc(NC(=O)Nc2ccc3c(c2)C(=O)N([C@@H](C)CO)C[C@H](C)[C@H](CN(C)C)OCCCC[C@H](C)O3)cc1 | nt | -7 | 3 | nt
Cc1nn(-c2ccccc2[N+](=O)[O-])c(=O)c2ccccc12 | 3 | 11 | 1 | nt
CCCc1cc(=O)oc2c3c(c4c(c12)OC(C)(C)C=C4)OC(C)C(C)C3O (configuration not stated) | 779* | 5 | 2 | 0
CO[C@H](CN(C)C(=O)c1ccccc1F)[C@@H](C)CN([C@@H](C)CO)S(=O)(=O)c1ccccc1 | nt | -5 | -3 | nt
CN(C)C(=O)C[C@H]1CC[C@H]2[C@@H](COc3ccc(NS(=O)(=O)c4cccc(F)c4)cc3C(=O)N2C)O1 | nt | 4 | 5 | nt
CN1CCN(C(=O)C[C@H]2CC[C@@H](NC(=O)Cc3ccccn3)[C@H](CO)O2)CC1 | nt | 2 | -12 | nt
O=c1c2c3c(sc2n2cnnc2n1-c1ccccc1)N(Cc1ccccc1)CCC3 | 445* | nt | nt | 0
O=C(NC1CCCCC1)N(Cc1cc2cc3c(cc2[nH]c1=O)OCCO3)C1CCCCC1 | 828* | 0 | -1 | 0
N#CCc1nn(-c2ccccc2)c(N)c1C#N | -5 | 7 | 5 | nt
CC(C)NC(=O)N[C@@H]1C=C[C@H](CC(=O)NCCN2CCCC2)O[C@@H]1CO | nt | -7 | 2 | nt
Cc1cc(S(=O)(=O)N2CCCCC2CCNC(=O)C(=O)NCCN2CCOCC2)ccc1F (configuration not stated) | nt | -11 | 2 | nt
CCC(=O)N1C[C@@H]2[C@H](c3ccccc31)[C@@H](CO)N2Cc1ccccc1F | nt | 2 | -2 | nt
O=C(OCC(=O)N1CCN(Cc2ccccc2)CC1)c1ccc(Cl)cc1 | 450* | nt | nt | 1
SMILES | Mot1-301 SUMO | C2C12 statin | Cneo AK release | Yeast Mot1 SUMO
COc1ccccc1C1NC(=O)CS1 (configuration not stated) | 360* | -10 | 1 | 0
O=C(NCc1ccco1)C(c1ccccc1)N(Cc1cccnc1)C(=O)Cn1nnc2ccccc21 (configuration not stated) | -17 | -7 | 1 | nt
C[C@H](CO)N1C[C@H](C)[C@@H](CN(C)C(=O)Nc2ccc(C(F)(F)F)cc2)Oc2ccc(NC(=O)Nc3cccc4ccccc34)cc2C1=O | nt | 27 | -8 | nt
COc1ccc(NC(=O)N(C)C[C@@H]2Oc3ncc(C#CCN(C)C)cc3C(=O)N([C@H](C)CO)C[C@H]2C)cc1 | nt | -3 | -3 | nt
O=c1cc(COc2ncnc3ccccc23)nc2sccn12 | 543* | -3 | 0 | 0
Cc1ccc(S(=O)(=O)N[C@H]2CC[C@@H](CCn3cc(-c4cccc(F)c4)nn3)O[C@@H]2CO)cc1 | nt | 4 | -1 | nt
COc1ccc(S(=O)(=O)N(C)C[C@H]2OCCCC[C@H](C)Oc3ccc(NC(=O)NC(C)C)cc3C(=O)N([C@@H](C)CO)C[C@H]2C)cc1 | nt | nt | 0 | nt
COC(=O)c1c(CC[C@@H](CO)NC(=O)N[C@H](Cn2cc(Cc3ccccc3)nn2)C(C)C)oc(C(C)=O)c1C(=O)OC | nt | nt | 16 | nt
O=C(CSc1n[nH]c(-c2cccs2)n1)N1CCOCC1 | 0 | -9 | 2 | nt
N#Cc1cc([N+](=O)[O-])cnc1NCC(O)CO (configuration not stated) | 494* | 19 | -1 | 0
COC(=O)c1ccc(CSc2nnc(-c3ccccc3)n2C)o1 | -1 | nt | nt | nt
COc1cc(C(=O)OCC(=O)NCc2ccccc2)cc(NC(=O)c2ccco2)c1OC | 383* | nt | 0 | 0
CCn1c(Cc2ccccc2)nnc1SCC(=O)Nc1ccc(N2CCOCC2)c(Cl)c1 | -16 | -4 | 9 | nt
C[C@@H]1CN([C@@H](C)CO)C(=O)Cc2cc(NS(C)(=O)=O)ccc2O[C@H]1CN(C)C(=O)Nc1ccc2c(c1)OCO2 | nt | -7 | -1 | nt
CCNC(=O)C[C@@H]1CC[C@@H]2[C@H](COc3ccc(NC(=O)c4ccccc4Cl)cc3C(=O)N2C)O1 | nt | 0 | -7 | nt
N#CCCN1CCN(CCC#N)CC1 | -4 | 5 | -2 | nt
CCc1ccc(-c2nc(SCC(=O)N3CCOCC3)n[nH]2)cc1 | 527* | nt | nt | 1
Cc1ccc(S(=O)(=O)N(C)C[C@@H]2Oc3ccc(NC(=O)NC(C)C)cc3CC(=O)N([C@@H](C)CO)C[C@@H]2C)cc1 | nt | -34 | 0 | nt
O=C(C[C@@H]1CC[C@H]2[C@@H](COC[C@@H](O)CN2S(=O)(=O)c2ccc(F)cc2)O1)NCC1CC1 | nt | 7 | 3 | nt
CC(C)CC(=O)Nc1ccc(C(=O)CN2C(=O)NC3(CCOc4ccccc43)C2=O)cc1 (configuration not stated) | 566* | -36 | 2 | 1
O=C(Nc1nc2ccccc2s1)c1cccc(S(=O)(=O)N2CCc3ccccc32)c1 | + | 3 | -1 | 0
O=C(C[C@H]1C[C@@H]2c3cc(NS(=O)(=O)c4ccc(F)cc4)ccc3O[C@@H]2[C@H](CO)O1)N1CCCCC1 | nt | -6 | 49 | nt
CCOc1ccc(Cl)cc1S(=O)(=O)N1CCC(C(=O)NCc2cccnc2)CC1 | 366* | 3 | -1 | 0
O=C1CN(C(=O)COC(=O)Cc2ccccc2F)c2ccccc2N1 | 1 | -5 | 0 | nt
CN1c2ccc(C3=CCCCC3)cc2[C@@H]2[C@@H](CCN2C(=O)Nc2ccc(F)cc2)[C@@H]1CO | nt | 8 | 1 | nt
SMILES | Mot1-301 SUMO | C2C12 statin | Cneo AK release | Yeast Mot1 SUMO
O=C(C[C@@H]1CC[C@@H]2[C@H](COC[C@@H](O)CN2C(=O)Nc2cccc(Cl)c2)O1)NCC1CCCCC1 | nt | 8 | -9 | nt
COCC(=O)N1C[C@@H](C)[C@@H](OC)CN(C)C(=O)c2cc(NC(=O)C3CCC3)ccc2OC[C@H]1C | nt | -2 | -3 | nt
O=C1Nc2ccccc2/C1=C/c1ccc([N+](=O)[O-])cc1 | 477* | nt | nt | 0
CC1CCCC(C)N1/N=C/c1cc(Br)cc(Br)c1O (configuration not stated) | 476* | 3 | 0 | -1
O=C(Nc1ccccc1Cl)N1CCN(c2ccc3nnc(-c4ccc(F)cc4)n3n2)CC1 | 0 | 27 | 2 | nt
CO[C@H]1CN(C)C(=O)c2ccc(NC(C)=O)cc2OC[C@@H](C)N(C(=O)Cc2ccccn2)C[C@H]1C | nt | -1 | -3 | nt
